Values after ≈ are worked out from the molar mass of the structure shown. Values joined by “and” are separate entries in the source; they are usually repeats but may differ in a detail not shown here. Identical values can stand only once.
Key:
[1] = species on record: Mus musculus; experiment: Mean time survival (MTS) of the mice at the end of 28 or 49 days.; type: functional
In short: (§1)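 Inocula were TK⁻ HSV-1 at 10⁶ CCID50/0.05 mL or HSV-1 KOS at 10^4.7 PFU/0.05 mL. Test formulations in DMSO were applied topically four times daily for 5 days, starting at infection. Skin lesions, hind-leg paralysis and death were recorded daily for 28 (KOS) or 49 (TK⁻) days, with five mice per group.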

[2] = test system: Mus musculus; experiment: Topical treatment of intracutaneous TK- herpes simplex virus type 1 of strain VMW 1837 infection of Nu/nu mice for mean day of appearance of skin lesions and/or paralysis of the hind legs at 0.3% concentration (v/v in DMSO); type: functional; in short: as §1
[3] = test system: Mus musculus; experiment: Topical treatment of intracutaneous TK- herpes simplex virus type 1 of strain VMW 1837 infection of Nu/nu mice for mean day of appearance of skin lesions and/or paralysis of the hind legs at 1% concentration (v/v in DMSO); type: functional; in short: as §1
[4] = test system: Mus musculus; experiment: Topical treatment of intracutaneous TK- herpes simplex virus type 1 of strain VMW 1837 infection of Nu/nu mice for mean day of appearance of skin lesions and/or paralysis of the hind legs at 3% concentration (v/v in DMSO); type: functional; in short: as §1
[5] = species on record: Oryctolagus cuniculus; experiment: Evaluated for the minimum cytotoxic concentration (MCC) upon preincubation of rabbit kidney cells; type: functional
In short: (§2)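 Primary rabbit kidney cell cultures were exposed to compounds, some preincubated 24 h at 37 °C in medium with 10% fetal calf serum. The minimum cytotoxic concentration was the level causing a microscopically detectable change in normal cell morphology.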

[6] = species on record: Oryctolagus cuniculus; experiment: Evaluated for the minimum cytotoxic concentration (MCC) upon preincubation of rabbit kidney cells in medium containing 10% fetal calf serum at 37 degree Celsius for 24 hr; type: functional; settings: Oryctolagus cuniculus, kidney; read-out: MCC; in short: as §2
[7] = test system: Vesicular stomatitis virus; experiment: Evaluated for the minimum inhibitory concentration (MIC) in primary rabbit kidney (PRK) by 50% upon pre-incubation in medium containing 10% fetal calf serum at 37 degree Centigrade for 24 hr against Vesicular stomatitis virus; type: functional
In short: (§3)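 Compounds were preincubated in medium with 10% fetal calf serum for 24 h at 37 °C before addition to the cells. Confluent primary rabbit kidney monolayers were infected with 100 CCID50 of virus and adsorbed for 1 h. Residual virus was removed and cells were incubated with varying compound concentrations. The endpoint was 50% reduction of cytopathogenicity, read when infected controls reached full CPE.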

[8] = test system: Vesicular stomatitis virus; experiment: Evaluated for the minimum inhibitory concentration (MIC) in primary rabbit kidney (PRK) by 50% against Vesicular stomatitis virus; type: functional
In short: (§4)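 Confluent primary rabbit kidney cell monolayers were infected with 100 CCID50 of virus. After 1 h adsorption, residual virus was removed and cells were incubated with serial compound concentrations. Cytopathogenicity was scored once it reached completion in untreated infected controls. The endpoint was the concentration reducing virus-induced cytopathogenicity by 50%.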

[9] = test system: Vaccinia virus; experiment: Evaluated for the minimum inhibitory concentration (MIC) in primary rabbit kidney (PRK) by 50% upon pre-incubation in medium containing 10% fetal calf serum at 37 degree Centigrade for 24 hr against Vaccinia virus; type: functional; settings: Orthopoxvirus vaccinia; in short: as §3
[10] = test system: Human alphaherpesvirus 1; experiment: Evaluated for the minimum inhibitory concentration (MIC) in primary rabbit kidney (PRK) by 50% upon pre-incubation in medium containing 10% fetal calf serum at 37 degree Centigrade for 24 hr against TK- herpes simplex virus type 1 (TK- HSV-1) with st; type: functional; in short: as §3
[11] = test system: Vaccinia virus; experiment: Evaluated for the minimum inhibitory concentration (MIC) in primary rabbit kidney (PRK) by 50% against Vaccinia virus; type: functional; settings: Orthopoxvirus vaccinia; in short: as §4
[12] = test system: Human alphaherpesvirus 2; experiment: Evaluated for the minimum inhibitory concentration (MIC) in primary rabbit kidney (PRK) by 50% upon preincubation in medium containing 10% fetal calf serum at 37 degree Celsius for 24 hr against herpes simplex virus type-2 (HSV-2) with strains Ly; type: functional; in short: as §3
[13] = test system: Human alphaherpesvirus 1; experiment: Evaluated for the minimum inhibitory concentration (MIC) in primary rabbit kidney (PRK) by 50% against TK- herpes simplex virus type 1 (TK- HSV-1) with strain B2006; type: functional; in short: as §4
[14] = test system: Human alphaherpesvirus 1; experiment: Evaluated for the minimum inhibitory concentration (MIC) in primary rabbit kidney (PRK) by 50% against TK- herpes simplex virus type 1 (TK- HSV-1) with strain VMW 1837.; type: functional; in short: as §4
[15] = test system: Human alphaherpesvirus 1; experiment: Evaluated for the minimum inhibitory concentration (MIC) in primary rabbit kidney (PRK) by 50% against herpes simplex virus type-1 (HSV-1) with strains KOS; type: functional
In short: (§5)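 Confluent primary rabbit kidney cell cultures infected with 100 CCID50 virus; after 1 h adsorption residual virus removed and cells incubated with varying compound concentrations. Cytopathogenicity scored when complete in infected untreated controls; MIC = concentration reducing virus-induced cytopathogenicity by 50%. Compounds tested as such or after preincubation in medium with 10% fetal calf serum, 24 h, 37 °C.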

[16] = test system: Human alphaherpesvirus 1; experiment: Evaluated for the minimum inhibitory concentration (MIC) in primary rabbit kidney (PRK) by 50% against herpes simplex virus type-1 (HSV-1) with strains McIntyre; type: functional; in short: as §5
[17] = test system: Human alphaherpesvirus 1; experiment: Evaluated for the minimum inhibitory concentration (MIC) in primary rabbit kidney (PRK) by 50% upon preincubation in medium containing 10% fetal calf serum at 37 degree Centigrade for 24 hr against herpes simplex virus type-1 (HSV-1) with strain McI; type: functional; in short: as §3
[18] = test system: Human alphaherpesvirus 1; experiment: Evaluated for the minimum inhibitory concentration (MIC) in primary rabbit kidney (PRK) by 50% upon preincubation in medium containing 10% fetal calf serum at 37 degree Celsius for 24 hr against herpes simplex virus type-1 (HSV-1) with strainF; type: functional; in short: as §3
[19] = test system: Human alphaherpesvirus 1; experiment: Evaluated for the minimum inhibitory concentration (MIC) in primary rabbit kidney (PRK) by 50% upon pre-incubation in medium containing 10% fetal calf serum at 37 degree Centigrade for 24 hr against herpes simplex virus type-1 (HSV-1) with strainKOS; type: functional; in short: as §3
[20] = test system: Human alphaherpesvirus 2; experiment: Evaluated for the minimum inhibitory concentration (MIC) in primary rabbit kidney (PRK) by 50% against herpes simplex virus type-2 (HSV-2) with strains 196; type: functional; in short: as §5
[21] = test system: Human alphaherpesvirus 2; experiment: Evaluated for the minimum inhibitory concentration (MIC) in primary rabbit kidney (PRK) by 50% against herpes simplex virus type-2 (HSV-2) with strains G; type: functional; in short: as §4
[22] = test system: Human alphaherpesvirus 2; experiment: Evaluated for the minimum inhibitory concentration (MIC) in primary rabbit kidney (PRK) by 50% against herpes simplex virus type-2 (HSV-2) with strains Lyons; type: functional; in short: as §5
[23] = test system: Human alphaherpesvirus 2; experiment: Evaluated for the minimum inhibitory concentration (MIC) in primary rabbit kidney (PRK) by 50% upon preincubation in medium containing 10% fetal calf serum at 37 degree Centigrade for 24 hr against herpes simplex virus type-2 (HSV-2) with strains 19; type: functional; in short: as §3
[24] = test system: Human alphaherpesvirus 2; experiment: Evaluated for the minimum inhibitory concentration (MIC) in primary rabbit kidney (PRK) by 50% upon preincubation in medium containing 10% fetal calf serum at 37 degree Celsius for 24 hr against herpes simplex virus type-2 (HSV-2) with strains G; type: functional; in short: as §3
[25] = test system: Human alphaherpesvirus 1; experiment: Evaluated for the minimum inhibitory concentration (MIC) in primary rabbit kidney (PRK) by 50% against herpes simplex virus type-1 (HSV-1) with strains F; type: functional; in short: as §5
[26] = test system: Human alphaherpesvirus 1; experiment: Evaluated for the minimum inhibitory concentration (MIC) in primary rabbit kidney (PRK) by 50% upon preincubation in medium containing 10% fetal calf serum at 37 degree Centigrade for 24 hr against TK- herpes simplex virus type 1 (TK- HSV-1) with st; type: functional; in short: as §3
[27] = pKa value was determined; type: physicochemical

For `CS(=O)(=O)c1ccc(OP(=O)(OC[C@H]2O[C@@H](n3cc(/C=C/Br)c(=O)[nH]c3=O)C[C@@H]2O)OC[C@H]2O[C@@H](n3cc(/C=C/Br)c(=O)[nH]c3=O)C[C@@H]2O)cc1`, which MTS [1] is on record?
The MTS was 15 days and 24.2 days and 37.8 days.

And the “Mean day appearance of lesions” value [2]?
The value was 16.7.

And the “Mean day appearance of lesions” value [3]?
The value was 10.4.

And the “Mean day appearance of lesions” value [4]?
Its value is 9.7.

What about the MCC [5] of the same compound?
Its MCC is greater than 400 µg/mL.

And the MCC [6]?
Its MCC is greater than 400 µg/mL.

And the MIC [7]?
Its MIC is greater than 400 µg/mL.

And the MIC [8]?
The MIC was greater than 400 µg/mL.

What about the MIC [9] of the same compound?
Its MIC is 70 µg/mL (≈ 79.3 µM).

What about the MIC [10] of the same compound?
Its MIC is 300 µg/mL (≈ 340 µM).

What about the MIC [11] of the same compound?
The MIC was greater than 400 µg/mL.

And the MIC [12]?
The MIC was 200 µg/mL (≈ 227 µM).

And the MIC [13]?
The MIC was greater than 400 µg/mL.

And the MIC [14]?
The MIC was greater than 400 µg/mL.

What about the MIC [15] of the same compound?
The MIC was 2 µg/mL (≈ 2.27 µM).

And the MIC [16]?
The MIC was 2 µg/mL (≈ 2.27 µM).

What about the MIC [17] of the same compound?
The MIC was 0.7 µg/mL (≈ 0.793 µM).

And the MIC [18]?
The MIC was 0.2 µg/mL (≈ 0.227 µM).

What about the MIC [19] of the same compound?
The MIC was 0.2 µg/mL (≈ 0.227 µM).

What about the MIC [20] of the same compound?
The MIC was greater than 400 µg/mL.

And the MIC [21]?
The MIC was greater than 200 µg/mL.

And the MIC [22]?
The MIC was greater than 400 µg/mL.

What about the MIC [23] of the same compound?
The MIC was greater than 400 µg/mL.

And the MIC [24]?
The MIC was 150 µg/mL (≈ 170 µM).

And the MIC [25]?
The MIC was 2 µg/mL (≈ 2.27 µM).

And the MIC [26]?
The MIC was greater than 400 µg/mL.

For `CC(=O)O[C@H]1C[C@H](n2cc(C)c(=O)[nH]c2=O)O[C@@H]1COP(=O)(OC[C@H]1O[C@@H](n2cc(C)c(=O)[nH]c2=O)C[C@@H]1OC(C)=O)Oc1ccccc1Cl`, which pKa [27] is on record?
Its pKa is 8.48.

— ChEMBL document CHEMBL1124765, “Synthesis and biological properties of novel phosphotriesters: a new approach to the introduction of biologically active nucleotides into cells” (J Med Chem, 1990)
